High-throughput results deposited in PubChem BioAssay by several laboratories.
An excerpt weighted towards active compounds, which were near 3.7% of everything screened.
EP2 modulator = EP2 receptor modulators, cAMP readout, primary screen, cell-based, HTRF cAMP, PGE2 stimulation | EP2-expressing cells, cAMP HTRF FRET, PGE2 co-stimulation | induction, % at 25 µM | actives 0.83% (n = 260,000) | Prostaglandin E2 receptor EP2 subtype (Homo sapiens), P43116;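 active means compounds whose cAMP rise, as percent of the full-agonist control response, exceeds 60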;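 further: rat C6 glioma line stably carrying human EP2 under a CMV promoter; the protocol text gives 20 µM as final concentration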
OX1R antag-1 = OX1R (HCRTR1) antagonists, primary screen, fluorescence, CHO/OX1R cells, Fluo-8 calcium, orexin A | Fluo-8 calcium fluorescence | inhibition, % at 5 µM | actives 0.43% (n = 330,000) | AID 434989, 2010;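 active means inhibition above its plate's threshold, mean inhibition of all tested compounds on the plate plus 3 SD, cut at about 37% in these data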
Target sequence (O43613 whole entry, looked up): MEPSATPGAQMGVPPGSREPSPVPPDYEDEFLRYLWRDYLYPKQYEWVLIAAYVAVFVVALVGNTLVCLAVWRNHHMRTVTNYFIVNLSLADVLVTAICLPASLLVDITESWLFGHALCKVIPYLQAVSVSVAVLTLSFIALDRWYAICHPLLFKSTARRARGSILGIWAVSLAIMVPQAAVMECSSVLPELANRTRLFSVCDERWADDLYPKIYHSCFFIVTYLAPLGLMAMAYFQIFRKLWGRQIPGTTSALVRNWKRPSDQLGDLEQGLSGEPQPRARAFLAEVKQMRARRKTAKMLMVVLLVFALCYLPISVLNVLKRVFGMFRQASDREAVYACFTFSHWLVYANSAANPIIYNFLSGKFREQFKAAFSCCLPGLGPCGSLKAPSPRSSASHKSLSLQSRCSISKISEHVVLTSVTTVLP
OX1R antag-2 = antagonists of human orexin 1 receptor (OX1R). actives 1.8% (n = 330,000). OX1R-expressing cells, FRET antagonist read-out. AID 485270, 2010. inhibition, % at 6.6 µM. Orexin/Hypocretin receptor type 1 (Homo sapiens), O43613; in the data active means inhibition mostly above about 38%, no sharp cut-off; inactive means mostly below about 40%
PGE2 EP2 inh = human EP2 receptor antagonists, primary screen, TR-FRET cAMP, C6 glioma cells. Prostaglandin E2 receptor EP2 subtype (Homo sapiens), P43116. C6 glioma cells expressing human EP2; cells stimulated with saturating PGE2. inhibition, % at 25 µM. actives 0.52% (n = 260,000). AID 1422, 2008;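 active means percent inhibition above 40 after rounding to a whole number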;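 further: rat C6 glioma host cells with rolipram phosphodiesterase inhibitor present; the protocol text gives 20 µM as final concentration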
GPR7 antagonist = GPR7 receptor antagonists, primary screen, cell-based, fluorescence, single concentration; Neuropeptides B/W receptor type 1 (Homo sapiens), P48145; GPR7-expressing cells, fluorescence antagonist assay; inhibition, % at 4.4 µM; actives 1.1% (n = 290,000); in the data active means inhibition above about 16%, passing the limit was not always enough;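 further: cells stimulated with the agonist NPW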
CHO parental Ca = ATP-evoked calcium signal inhibitors, parental CHO, primary screen, counter-screen for OX1R antagonist project, cell-based, fluorescence, Fluo-8 calcium dye | parental CHO-K1, ATP-induced calcium, Fluo-8 fluorescence | inhibition, % at 5.6 µM | actives 0.63% (n = 330,000) | AID 463079, 2010;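 active means inhibition above that plate's mean sample inhibition plus 3 SD, cut at about 26% in these data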
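Measured by: calcium-sensitive Fluo-8 fluorescence / Test system: CHO parental line / Controls: ATP-challenged DMSO wells low, unchallenged DMSO wells high / Measure: % inhibition / Compound: single nominal dose of 5.6 µM per compound / Replicates: single well per compound, no replicates / Reagent: ATP as calcium-mobilizing challenge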
Numbers stand for hits; 0 = inactive; - = no result given; + = active, no number.

SMILES	EP2 modulator	OX1R antag-1	OX1R antag-2	PGE2 EP2 inh	GPR7 antagonist	CHO parental Ca
COc1ccc(CSCCc2n[nH]c(=S)n2-c2ccccc2)cc1C	0	0	0	0	0	0
CCOc1ccc(S(=O)(=O)N2CCN(c3ccc(C)cc3C)CC2)cc1	0	0	0	0	0	27
O=C(Oc1ccc(C(=S)N2CCOCC2)cc1)c1ccccc1[N+](=O)[O-]	-	0	56.2	-	0	0
Cc1[nH]n(-c2ccc([N+](=O)[O-])cc2)c(=O)c1C=NCCc1ccc(S(N)(=O)=O)cc1	0	0	0	0	0	0
COCCCNC(=O)/C(C#N)=C/c1c(N2CCN(C)CC2)nc2ccccn2c1=O	-	0	46.7	-	0	0
Cc1ccc(NC(=O)CSc2nc(-c3ccco3)c(C#N)c(=O)[nH]2)cc1	0	-	-	0	-	-
CC(C)COc1nc2c(c(=O)n(C)c(=O)n2C)n1C	0	0	0	0	+	0
COC(=O)C(NC(=O)c1ccc(F)cc1)(Nc1nc(C)cs1)C(F)(F)F (centres undefined)	0	0	0	0	17.2	0
CCOc1ccc(NC(=O)CN(C)C(=O)c2ccc(COc3ccccc3)cc2)cc1OCC	-	0	0	-	-	0
COc1ccc2cc(C#N)c(SCC(=O)NCCc3ccc(OC)c(OC)c3)nc2c1	0	-	-	0	-	-
COC(=O)c1ccc(COC(=O)c2[nH]c(C)c(C(C)=O)c2C)o1	0	0	0	0	0	38
CC(C)(C)c1nc(SCC(=O)c2ccc(F)cc2)c2ccccc2n1	69	-	-	0	-	-
COc1cccc(-n2nc(C#N)c(Cl)cc2=O)c1	0	-	-	0	41.3	-
CCN(C(=O)COC(=O)c1ccco1)c1c(N)n(Cc2ccccc2)c(=O)[nH]c1=O	-	0	0	-	-	0
Cc1c(=O)n(OCc2cccc(F)c2)c2ccccc2[n+]1[O-]	0	0	41.5	0	0	0
CC(C)n1c2ccccc2c2nnc(SCC(=O)OCN3C(=O)c4ccccc4C3=O)nc21	0	0	50	0	0	0
C=CCN1CCN(C(c2ccc(Cl)cc2)c2nnnn2CC2CCCO2)CC1 (centres undefined)	0	-	-	0	-	-
COc1cc(C)c2c(c1C=O)Oc1c(c(C)c(O)c3c1C(O)OC3=O)OC2=O (centres undefined)	0	0	0	0	0	0
Cc1cnc(CN(C)Cc2c(C(=O)N3CCCCCCC3)nc3ccc(Cl)cn23)[nH]1	-	0	0	-	0	0
Cc1ccc(C)c(NC(=O)CN(C)C(=O)c2ccc(S(=O)(=O)N(C)c3ccccc3)cc2)c1	-	0	30.3	-	-	0
Cc1ccc(C)c2[nH]c(=O)c(CN(CC3CCCO3)C(=O)NC3CCCCC3)cc12 (centres undefined)	0	0	0	0	0	0
Cc1ccc(NC(=O)c2cc(NC(=O)c3ccco3)ccc2N2CCOCC2)cc1	0	0	0	0	0	0
CCc1nnc(N/N=C/c2c(Cl)cccc2Cl)n1N	0	0	45	0	0	0
COc1cc([N+](=O)[O-])cc(/C=C2/SC(=S)N(Cc3ccccc3)C2=O)c1O	-	68	0	-	0	49
Cc1c(CCC(=O)NCCC(=O)O)c(=O)oc2cc3occ(-c4ccccc4)c3cc12	-	0	0	-	0	0
SMILES	EP2 modulator	OX1R antag-1	OX1R antag-2	PGE2 EP2 inh	GPR7 antagonist	CHO parental Ca
Nn1cnnc1N/N=C/c1ccc(Cl)cc1Cl	-	-	-	-	0	-
O=C(O)CCC(O)=C1S(=O)(=O)OCCOS1(=O)=O	0	-	-	42.5	-	-
CCn1cc(C(=O)NCCCO)c(=O)c2cc(F)c(N3CCN(C)CC3)cc21	-	0	0	-	0	0
Cc1ccc(NC(=O)c2cc(N3C(=O)C=CC3=O)ccc2N2CCOCC2)cc1	0	-	-	117.7	0	-
O=C1c2ccc(-c3ccc4c(c3)C(=O)N(CCCO)C4=O)cc2C(=O)N1CCCO	0	0	59	0	0	0
CC(=O)c1cccc(OCc2cc(C(=O)NC3CCN(Cc4ccccc4)CC3)no2)c1	-	0	0	-	0	0
O=C(CCS(=O)(=O)c1cccs1)Nc1ccc(C(=O)NCc2ccccc2)cc1	0	0	0	0	0	0
CSC1=NSC2=NC(=O)/C(=C/c3coc4ccc(O)cc4c3=O)C(=N)N12	0	47	0	0	0	37
COc1ccc2cc3cc(C(=O)NCc4ccccn4)oc3nc2c1	0	0	61	-	0	0
CC(=O)N(C)c1ccc(OCC(O)Cn2c3ccc(Cl)cc3c3cc(Cl)ccc32)cc1 (centres undefined)	0	0	0	0	0	67
CCOC(=O)N1CCc2c(sc(NC(=O)c3ccc(Cl)s3)c2C(N)=O)C1	0	0	0	0	0	0
Cc1c(C#N)c(O)[nH]c(=O)c1N=Nc1ccc(S(N)(=O)=O)cc1	-	0	41	-	0	0
O=C(COC(=O)[C@@H]1CCCN1C(=O)c1cccs1)Nc1ccc(F)cc1[N+](=O)[O-]	0	0	64	0	0	0
C[C@H](CCC(=O)O)[C@H]1CC[C@H]2[C@@H]3[C@@H](O)C[C@H]4C[C@@H](O)CC[C@]4(C)[C@H]3C[C@@H](O)[C@]12C	0	-	-	45	-	-
CCN(c1ccccc1)S(=O)(=O)c1ccc(F)cc1C	62	0	0	0	0	0
O=C(OCc1cc(Cl)ccc1OC(F)F)c1cc(S(=O)(=O)O)ccc1O	0	-	-	0	0	-
COCCCNC(=S)N(Cc1ccc(F)cc1)Cc1cc2ccc(C)c(C)c2[nH]c1=O	0	-	-	0	-	-
CC(C1CC2CCC1C2)n1c(COc2ccccc2F)nnc1SCC(N)=O (centres undefined)	0	0	0	0	0	0
OC1CCN(C(=S)Nc2ccc(Oc3ccccc3)cc2)CC1	0	0	0	0	0	0
CC[C@H](C)Cc1cn([C@@H](CCCN=C(NC(=O)OC(C)(C)C)NC(=O)OC(C)(C)C)C(=O)NCCCCCCCCCCC(=O)N2CCN(C(=O)OC(C)(C)C)CC2)nn1	-	0	0	-	-	0
O=C(OCC(=O)N1CCN(C(=O)c2ccco2)CC1)c1ccccc1OCc1ccc(Cl)cc1	0	0	0	0	28	0
O=C1C2C3C=CC(C3)C2C(=O)N1c1ccccc1OS(=O)(=O)c1ccccc1 (centres undefined)	0	0	71.1	0	0	0
O=C(Cc1cc(=O)oc2cc(O)ccc12)NCC1CCC(C(=O)O)CC1 (centres undefined)	64	0	0	0	0	0
